Results: publication PMC6136361 (Journal of Enzyme Inhibition and Medicinal Chemistry, 2018)
Several values for one entry are separate records, joined by “and”; a condition that tells them apart may be missing. Equal entries are not always repeated. Where two headings read alike, the source gives them in different places.

How the values were obtained:
caspase-3 = assay: ELISA immunoassay of active caspase-3 level in HepG-2 cells; assay type: cell-based, human; settings: HepG-2, at IC50, 24 h
HepG-2 cells [1] = assay: Cytotoxicity, Sulforhodamine-B; assay type: cell-based, human; settings: for IC50: Homo sapiens
Bax = assay: ELISA immunoassay of Bax level in HepG-2 cells; assay type: cell-based, human; settings: for Bax level, fold increase compared to the control: HepG-2, at IC50, 24 h
HCT-116 cells = assay: Cytotoxicity, Sulforhodamine-B; assay type: cell-based; settings: Homo sapiens
In short: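 SRB viability: cells seeded at 5 × 10^4–10^5/well and left to attach 24 h. Test compound (DMSO, diluted in saline) at 0.001–100 µM for 48 h, four wells per concentration; vehicle-only controls. Fixed cold 50% TCA 1 h at 4 °C, stained 0.4% SRB in 1% acetic acid 30 min, dye solubilised in 10 mM tris base pH 10.5, OD 564 nm. Survival fraction = OD treated/OD control; IC50 from survival-concentration plot; repeated three times.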

caspase-7 = assay: ELISA immunoassay of active caspase-7 level in HepG-2 cells; assay type: cell-based, human; settings: HepG-2, at IC50, 24 h
HepG-2 cells [2] = assay: DNA-flow cytometry cell cycle analysis; assay type: cell-based, human; settings: HepG-2, at IC50, 24 h; for apoptotic sub-G1 cell population: control 0.10%
In short: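 HepG-2 cells exposed to test compound for 24 h, with an untreated control. Cells washed twice in ice-cold PBS, pelleted, fixed in ice-cold 70% ethanol, treated with 0.1 mg/mL RNase and stained with propidium iodide. DNA content measured by flow cytometry to give cell-cycle phase distribution. Fold change versus control; mean ± SEM, n = 4, one-way ANOVA with Tukey test.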

β-tubulin = β-tubulin (Homo sapiens, UniProt P07437); assay: β-tubulin polymerization inhibition assay; assay type: cell-based; settings: for %β-TUB polymerization inhibition: at their IC50 values on HepG-2 cells; for β-tubulin polymerization inhibition: at their IC50 values, HepG-2 cells
VEGFR-2 = VEGFR-2 (Homo sapiens, UniProt P35968); assay: biochemical; assay type: biochemical
p53 = assay: ELISA immunoassay of p53 level in HepG-2 cells; assay type: cell-based, human; settings: HepG-2, at IC50, 24 h
HepG-2 cells [3] = assay: FITC-annexin V / PI staining for apoptosis; assay type: cell-based, human; settings: HepG-2, at IC50, 24 h; for late apoptotic cells percentage (Q2): control 0.34%
Bcl-2 = assay: ELISA immunoassay of Bcl-2 level in HepG-2 cells; assay type: cell-based, human; settings: HepG-2, at IC50, 24 h
[4] = HepG2, 48 h, read-out: IC50 HepG-2
[5] = HCT-116, 48 h, read-out: IC50 HCT-116
[6] = HepG2, read-out: Experimental cytotoxicity pIC50 (converted)

Sequence of β-tubulin (P07437 whole entry): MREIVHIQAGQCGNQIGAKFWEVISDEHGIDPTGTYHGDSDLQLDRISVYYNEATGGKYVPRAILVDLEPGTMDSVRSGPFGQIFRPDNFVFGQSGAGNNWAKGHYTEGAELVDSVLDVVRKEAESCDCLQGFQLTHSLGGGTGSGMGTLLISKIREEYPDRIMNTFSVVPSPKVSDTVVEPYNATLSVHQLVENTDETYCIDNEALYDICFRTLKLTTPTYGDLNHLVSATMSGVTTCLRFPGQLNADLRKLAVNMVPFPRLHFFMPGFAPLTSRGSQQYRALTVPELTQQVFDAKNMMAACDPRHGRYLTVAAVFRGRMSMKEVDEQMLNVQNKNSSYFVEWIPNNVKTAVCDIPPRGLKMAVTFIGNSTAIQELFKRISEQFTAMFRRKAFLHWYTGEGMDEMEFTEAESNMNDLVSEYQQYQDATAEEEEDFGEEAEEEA
Sequence of β-tubulin (P68363 whole entry partner): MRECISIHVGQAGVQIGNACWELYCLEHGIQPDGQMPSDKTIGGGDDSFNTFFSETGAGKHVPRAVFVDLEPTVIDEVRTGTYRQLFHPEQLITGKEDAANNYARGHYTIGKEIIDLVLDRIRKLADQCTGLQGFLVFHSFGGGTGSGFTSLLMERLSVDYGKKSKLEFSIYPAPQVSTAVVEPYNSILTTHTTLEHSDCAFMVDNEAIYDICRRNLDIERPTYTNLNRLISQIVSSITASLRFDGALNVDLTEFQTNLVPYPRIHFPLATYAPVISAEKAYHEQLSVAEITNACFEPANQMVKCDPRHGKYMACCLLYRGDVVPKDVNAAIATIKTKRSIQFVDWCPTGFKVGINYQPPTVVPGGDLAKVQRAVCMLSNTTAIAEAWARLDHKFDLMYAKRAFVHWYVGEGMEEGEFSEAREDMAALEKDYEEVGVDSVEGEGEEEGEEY
Sequence of VEGFR-2 (P35968 20-1356): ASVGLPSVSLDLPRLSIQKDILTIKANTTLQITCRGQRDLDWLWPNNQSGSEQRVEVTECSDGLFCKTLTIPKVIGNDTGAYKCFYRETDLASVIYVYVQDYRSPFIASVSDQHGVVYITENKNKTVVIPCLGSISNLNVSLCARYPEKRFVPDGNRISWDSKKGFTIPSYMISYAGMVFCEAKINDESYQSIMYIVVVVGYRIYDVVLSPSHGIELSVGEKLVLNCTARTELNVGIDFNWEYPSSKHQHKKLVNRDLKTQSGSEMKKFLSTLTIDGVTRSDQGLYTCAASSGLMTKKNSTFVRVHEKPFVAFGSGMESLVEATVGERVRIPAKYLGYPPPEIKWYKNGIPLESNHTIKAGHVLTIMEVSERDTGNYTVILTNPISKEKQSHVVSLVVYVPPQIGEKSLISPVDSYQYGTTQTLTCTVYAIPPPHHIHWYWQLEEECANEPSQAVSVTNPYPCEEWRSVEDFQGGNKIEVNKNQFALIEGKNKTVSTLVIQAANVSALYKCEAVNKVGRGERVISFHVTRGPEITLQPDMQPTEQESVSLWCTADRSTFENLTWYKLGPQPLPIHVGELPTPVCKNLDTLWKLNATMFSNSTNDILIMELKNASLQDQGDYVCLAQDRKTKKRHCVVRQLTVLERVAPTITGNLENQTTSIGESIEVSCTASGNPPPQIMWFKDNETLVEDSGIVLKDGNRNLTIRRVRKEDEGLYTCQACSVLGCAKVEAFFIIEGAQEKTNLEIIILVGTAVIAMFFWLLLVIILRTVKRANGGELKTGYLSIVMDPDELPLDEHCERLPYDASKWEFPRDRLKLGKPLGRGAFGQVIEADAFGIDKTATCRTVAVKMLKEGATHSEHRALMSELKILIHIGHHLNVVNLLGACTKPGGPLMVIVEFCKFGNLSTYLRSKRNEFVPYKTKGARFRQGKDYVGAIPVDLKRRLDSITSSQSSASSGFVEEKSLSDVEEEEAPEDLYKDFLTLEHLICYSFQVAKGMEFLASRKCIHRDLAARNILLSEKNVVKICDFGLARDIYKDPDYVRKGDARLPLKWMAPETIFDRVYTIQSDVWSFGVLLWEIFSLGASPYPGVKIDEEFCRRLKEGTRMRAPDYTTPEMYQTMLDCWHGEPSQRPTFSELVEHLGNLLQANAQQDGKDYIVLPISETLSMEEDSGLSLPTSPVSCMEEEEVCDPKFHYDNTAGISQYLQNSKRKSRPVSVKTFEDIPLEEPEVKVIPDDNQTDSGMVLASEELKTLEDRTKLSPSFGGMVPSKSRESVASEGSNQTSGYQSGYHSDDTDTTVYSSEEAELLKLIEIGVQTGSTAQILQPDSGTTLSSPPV

Row | IC50 (VEGFR-2) [µM] | SMILES | IC50 (HepG-2 cells [1]; [4]) [µM] | IC50 (HepG-2 cells [1]; HepG2, read-out: HepG-2 IC50) [µM] | IC50 (HCT-116 cells; [5]) [µM] | IC50 (HepG-2 cells [1]; [6]) [µM] | also measured
1 | 1.29 ± 0.13 | COc1ccc(NC(=O)c2c(Nc3ccccc3)sc(C(=O)NN=Cc3ccc(OC)c(O)c3)c2NC(C)=O)cc1 [Compound 21, 4-Acetamido-5-[2-(3-hydroxy-4-methoxybenzylidene) hydrazinocarbonyl]-N-(4-methoxyphenyl)-2-phenylaminothiophene-3-carboxamide] | 2.61 ± 0.12 | 2.61 | 4.32 ± 0.11 |  | caspase-3 level, fold increase compared to the control (caspase-3): 9.2 fold; Bax level, fold increase compared to the control (Bax): 11.8 fold; caspase-7 level, fold increase compared to the control (caspase-7): 5.9 fold; G2/M arrest, fold increase compared to the control (HepG-2 cells [2]): ~1.9 fold; apoptotic sub-G1 cell population (HepG-2 cells [2]): 6.07%; %β-TUB polymerization inhibition (β-tubulin): 85.95 ± 0.21%; β-tubulin polymerization inhibition (β-tubulin): 86%; p53 protein level, fold increase compared with the control (p53): ~1.7 fold; early apoptosis fold increase vs control (HepG-2 cells [3]): 6 fold; late apoptosis fold increase vs control (HepG-2 cells [3]): 21 fold; late apoptotic cells percentage (Q2) (HepG-2 cells [3]): 7.2%; Bcl-2 level, fold decrease compared to the control (Bcl-2): 2.5 fold
2 |  | COc1ccc(NC(=O)c2c(Nc3ccccc3)sc(C#N)c2NC(=O)CNc2ccccc2Cl)cc1 [Compound 11, 5-Cyano-N-(4-methoxyphenyl)-4-[2-(2-chlorophenyl)aminoacetamido]-2-phenylaminothiophene-3-carboxamide] | 31.3 ± 3.61 |  | 52.2 ± 5.54 |  | 
3 |  | COc1ccc(NC(=O)c2c(Nc3ccccc3)sc(C(=O)NN=Cc3ccc(Br)cc3)c2NC(C)=O)cc1 [Compound 18, 4-Acetamido-5-[2-(4-bromobenzylidene)hydrazinocarbonyl]-N-(4-methoxyphenyl)-2-phenylaminothiophene-3-carboxamide] | 10.1 ± 1.12 |  | 7.41 ± 0.62 | 10.4 | 
4 | 3.92 ± 0.16 | COc1ccc(NC(=O)c2c(Nc3ccccc3)sc(C#N)c2NC(=O)CNc2ccc([N+](=O)[O-])cc2)cc1 [Compound 10, 5-Cyano-N-(4-methoxyphenyl)-4-[2-(4-nitrophenyl)aminoacetamido]-2-phenylaminothiophene-3-carboxamide] | 9.71 ± 0.86 | 9.71 | 5.12 ± 0.42 | 9.7 | 
5 |  | CNC(=O)c1cc(Oc2ccc(NC(=O)Nc3ccc(Cl)c(C(F)(F)F)c3)cc2)ccn1 [Sorafenib, reference compound] |  | 4.43 |  |  | IC50 (HCT-116 cells; HCT-116, read-out: IC50 against HCT-116 cells): 3.22 µM
6 |  | COc1ccc(NC(=O)c2c(Nc3ccccc3)sc(C#N)c2NC(=O)CNc2ccc(OC)c(OC)c2)cc1 [Compound 13, 5-Cyano-N-(4-methoxyphenyl)-4-[2-(3,4-dimethoxyphenyl)amino-acetamido]-2-phenylaminothiophene-3-carboxamide] | 15.2 ± 1.62 |  | 10.3 ± 1.31 | 15.2 | 
7 | 5.91 ± 0.23 | COc1ccc(NC(=O)c2c(Nc3ccccc3)sc(C(=O)NN=Cc3ccc(Cl)cc3)c2NC(C)=O)cc1 [Compound 17, 4-Acetamido-5-[2-(4-chlorobenzylidene)hydrazinocarbonyl]-N-(4-methoxyphenyl)-2-phenylaminothiophene-3-carboxamide] | 9.5 ± 0.86 | 9.5 | 9.24 ± 1.02 | 9.5 | 
8 |  | COc1ccc(NC(=O)c2c(Nc3ccccc3)sc(C#N)c2NC(=O)CNc2ccc(Cl)cc2)cc1 [Compound 5, 4-[2-(4-Chlorophenyl)aminoacetamido]-5-cyano-N-(4-methoxyphenyl)-2-phenylaminothiophene-3-carboxamide] | 1.92 ± 0.12 | 1.92 | 7.83 ± 0.61 |  | caspase-3 level, fold increase compared to the control (caspase-3): about 11.2 fold; fold higher cytotoxicity than Sorafenib (HepG-2 cells [1]; HepG-2 cells): 2.31 fold and 2.3 fold; Bax/Bcl-2 ratio, fold elevation compared to the control (Bax; HepG-2, at IC50): 30 fold; Bax level, fold increase compared to the control (Bax): 6.6 fold; caspase-7 level, fold increase compared to the control (caspase-7): ~6.9 fold; G2/M arrest, fold increase compared to the control (HepG-2 cells [2]): about 2 fold; apoptotic sub-G1 cell population (HepG-2 cells [2]): 8.23%; %β-TUB polymerization inhibition (β-tubulin): 72.61 ± 0.14%; β-tubulin polymerization inhibition (β-tubulin): 72% and 73%; fold more potent than Sorafenib against VEGFR-2 (VEGFR-2): 4 fold; p53 protein level, fold increase compared with the control (p53): about 3.4 fold; early apoptosis fold increase vs control (HepG-2 cells [3]): 8 fold; late apoptosis fold increase vs control (HepG-2 cells [3]): 23 fold; late apoptotic cells percentage (Q2) (HepG-2 cells [3]): 7.85%; early apoptotic cells percentage (Q4) (HepG-2 cells [3]; control 0.72%): 5.47%; Bcl-2 level, fold decrease compared to the control (Bcl-2): 2.2 fold
9 |  | COc1ccc(NC(=O)c2c(Nc3ccccc3)sc(C#N)c2NC(=O)CNc2ccc(O)cc2)cc1 [Compound 8, 5-Cyano-N-(4-methoxyphenyl)-4-[2-(4-hydroxyphenyl)amino-acetamido]-2-phenylaminothiophene-3-carboxamide] | 10.4 ± 1.08 |  | 16.2 ± 1.52 | 10.4 | 
10 |  | COc1ccc(NC(=O)c2c(Nc3ccccc3)sc(C(=O)NN=Cc3ccc(C)cc3)c2NC(C)=O)cc1 [Compound 19, 4-Acetamido-5-[2-(4-methylbenzylidene)hydrazinocarbonyl]-N-(4-methoxyphenyl)-2-phenylaminothiophene-3-carboxamide] | 12.2 ± 1.31 |  | 21.4 ± 1.82 | 12.2 | 
11 |  | COc1ccc(NCC(=O)Nc2c(C#N)sc(Nc3ccccc3)c2C(=O)Nc2ccc(OC)cc2)cc1 [Compound 9, 5-Cyano-N-(4-methoxyphenyl)-4-[2-(4-methoxyphenyl)amino-acetamido]-2-phenylaminothiophene-3-carboxamide] | 14.3 ± 1.23 |  | 21.4 ± 1.92 | 14 | 
12 |  | COc1ccc(NC(=O)c2c(Nc3ccccc3)sc(C(=O)NN=Cc3ccccc3)c2NC(C)=O)cc1 [Compound 16, 4-Acetamido-5-(2-benzylidenehydrazinocarbonyl)-N-(4-methoxyphenyl)-2-phenylaminothiophene-3-carboxamide] | 21.4 ± 2.91 |  | 19.2 ± 1.46 | 21 | 
13 |  | COc1ccc(NC(=O)c2c(Nc3ccccc3)sc(C#N)c2NC(=O)CNc2ccc(C)cc2)cc1 [Compound 7, 5-Cyano-N-(4-methoxyphenyl)-2-phenylamino-4-[2-(4-methylphenyl)amino-acetamido]thiophene-3-carboxamide] | 24.3 ± 1.96 |  | 18.4 ± 1.23 | 24 | 
14 | 1.71 ± 0.21 | COc1ccc(C=NNC(=O)c2sc(Nc3ccccc3)c(C(=O)Nc3ccc(OC)cc3)c2NC(C)=O)cc1 [Compound 20, 4-Acetamido-5-[2-(4-methoxybenzylidene)hydrazinocarbonyl] -N-(4-methoxyphenyl)-2-(phenylamino)thiophene-3-carboxamide] | 4.96 ± 0.45 | 4.96 | 3.12 ± 0.31 | 8.7 | 
15 |  | COc1ccc(NC(=O)c2c(Nc3ccccc3)sc(C#N)c2NC(=O)CNc2ccccc2)cc1 [Compound 4, 5-Cyano-N-(4-methoxyphenyl)-2-phenylamino-4-(2-phenylamino-acetamido)thiophene-3-carboxamide] | 74.3 ± 5.98 |  | 64.1 ± 7.51 |  | 
16 | 5.21 ± 0.32 | COc1ccc(NC(=O)c2c(Nc3ccccc3)sc(C(=O)NN=Cc3cc(OC)c(OC)c(OC)c3)c2NC(C)=O)cc1 [Compound 23, 4-Acetamido-N-(p-methoxyphenyl)-2-phenylamino-5-[2-(3,4,5-trimethoxybenzylidene)hydrazinocarbonyl]thiophene-3-carboxamide] | 10.82 ± 0.065 | 10.8 | 6.46 ± 0.49 | 5.1 | 
17 |  | COc1ccc(NC(=O)c2c(Nc3ccccc3)sc(C#N)c2NC(=O)CNc2ccccc2[N+](=O)[O-])cc1 [Compound 12, 5-Cyano-N-(4-methoxyphenyl)-4-[2-(2-nitrophenyl)amino-acetamido]-2-phenylaminothiophene-3-carboxamide] | 43.3 ± 4.23 |  | 60.1 ± 7.41 |  | 
18 | 0.93 ± 0.19 | COc1ccc(NC(=O)c2c(Nc3ccccc3)sc(C#N)c2NC(=O)CNc2ccc(Br)cc2)cc1 [Compound 6, 4-[2-(4-Bromophenyl)amino-acetamido]-5-cyano-N-(4-methoxyphenyl)-2-phenylaminothiophene-3-carboxamide] | 3.51 ± 0.22 | 3.51 | 3.13 ± 0.21 | 3.5 | 
